Test results reported in ChEMBL document CHEMBL1121701, “Inhibition of liver alanine aminotransferase activity by some benzophenanthridine alkaloids” (J Med Chem, 1981).

How the values were obtained:
[1] = The stability constant of adduct formation for cysteine at pH 5.68; assay type: ADME
Method in brief: (§1)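 Thiol–alkaloid adduct stability constants measured by UV-vis spectrophotometry at 20 °C in 10-mm cells. Aqueous solutions held 4×10^-6 M alkaloid, 4×10^-6 to 1.6×10^-2 M thiol and 4×10^-3 M hexadecyltrimethylammonium bromide. Phosphate buffers of ionic strength 0.05 at the stated pH.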

[2] = The stability constant of adduct formation for cysteine at pH 6.25; assay type: ADME; method in brief: as §1
[3] = The stability constant of adduct formation for glutathione at pH 5.68; assay type: ADME; method in brief: as §1
[4] = The stability constant of adduct formation for glutathione at pH 6.25; assay type: ADME; method in brief: as §1
[5] = The stability constant of adduct formation for thioethanol at pH 5.68; assay type: ADME; method in brief: as §1
[6] = The stability constant of adduct formation for thioethanol at pH 6.25; assay type: ADME; method in brief: as §1
[7] = target: T1, Alanine aminotransferase 1 (Rattus norvegicus) (UniProt P25409); experiment: Concentration for complete inactivation of alanine aminotransferase
T1 sequence (whole entry): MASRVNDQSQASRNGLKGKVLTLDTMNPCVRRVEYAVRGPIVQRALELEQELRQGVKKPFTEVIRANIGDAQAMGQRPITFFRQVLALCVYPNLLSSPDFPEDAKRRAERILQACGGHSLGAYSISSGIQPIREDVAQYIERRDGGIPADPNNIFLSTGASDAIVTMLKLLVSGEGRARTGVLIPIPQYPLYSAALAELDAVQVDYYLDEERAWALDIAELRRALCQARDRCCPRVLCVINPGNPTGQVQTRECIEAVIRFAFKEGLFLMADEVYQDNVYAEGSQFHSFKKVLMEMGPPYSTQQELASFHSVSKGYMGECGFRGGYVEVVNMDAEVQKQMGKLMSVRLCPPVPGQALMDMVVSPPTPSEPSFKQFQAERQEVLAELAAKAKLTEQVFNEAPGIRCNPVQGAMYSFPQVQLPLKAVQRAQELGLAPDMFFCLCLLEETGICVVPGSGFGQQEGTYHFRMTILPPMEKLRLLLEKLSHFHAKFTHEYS
Method in brief: (§2)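 Partially purified rat liver ALT (ammonium sulfate fraction from prednisolone-treated male Wistar rats, lyophilized, diluted in 0.1 M pH 7.4 potassium phosphate). Enzyme preincubated with alkaloid at pH 7.4, room temperature, 30 min. Then added to substrate (8.33×10^-2 M L-alanine, 1.67×10^-3 M 2-oxoglutarate, pH 7.4) at 30 °C. Product read by 2,4-dinitrophenylhydrazine, alkaline NaOH, A505.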

[8] = target: T1, Alanine aminotransferase 1 (Rattus norvegicus); experiment: Inhibitory activity against alanine aminotransferase was measured; method in brief: as §2
[9] = target: T1, Alanine aminotransferase 1 (Rattus norvegicus); experiment: Effect of cysteine on alanine aminotransferase inhibition by the compound at 10E-5; details: for inhibition: concentration not given here
Method in brief: (§3)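 ALT alkaloid-inhibition assay at 30 °C (L-alanine/2-oxoglutarate substrate, pH 7.4 phosphate, 2,4-dinitrophenylhydrazine read-out at 505 nm). Substrate solution contained 10^-2 M of the thiol. Percent inhibition compared against thiol-free substrate.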

[10] = target: T1, Alanine aminotransferase 1 (Rattus norvegicus); experiment: Effect of glutathione on alanine aminotransferase inhibition by the compound at 10E-5; details: for inhibition: concentration not given here; method in brief: as §3
[11] = target: T1, Alanine aminotransferase 1 (Rattus norvegicus); experiment: Effect of thioethanol on alanine aminotransferase inhibition by the compound at 10E-5; details: for inhibition: concentration not given here; method in brief: as §3
[12] = The stability constant of adduct formation for cysteine at pH 5.69; assay type: ADME
Method in brief: (§4)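 Spectrophotometric measurement at 20 °C in 10-mm cells, with pH checked by meter. Aqueous solutions held 4×10^-6 M alkaloid, 4×10^-6 to 1.6×10^-2 M thiol, and 4×10^-3 M hexadecyltrimethylammonium bromide, in phosphate buffers of ionic strength 0.05. The stability constant (K) of the thiol–iminium adduct was taken at the stated pH.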

[13] = The stability constant of adduct formation for glutathione at pH 5.28; assay type: ADME; method in brief: as §4
[14] = The stability constant of adduct formation for glutathione at pH 5.69; assay type: ADME; method in brief: as §4
[15] = The stability constant of adduct formation for thioethanol at pH 5.28; assay type: ADME; method in brief: as §4
[16] = The stability constant of adduct formation for thioethanol at pH 5.69; assay type: ADME; method in brief: as §4
[17] = The stability constant of adduct formation for cysteine at pH 5.28; assay type: ADME; method in brief: as §4

For COc1ccc2c(c[n+](C)c3c4cc5c(cc4ccc23)OCO5)c1OC.[Cl-] [CHELERYTHRINE CHLORIDE], the “Log K” value [1] was 2.74, the “Log K” value [2] was 3.09 and the “Log K” value [3] was 4.39. For the same molecule, the “Log K” value [4] was 4.39, the “Log K” value [5] was 3.46 and the “Log K” value [6] was 4.05. For the same molecule, the Concentration [7] was 30 µM, the ID50 [8] was 4 µM and the Protection [9] was 5%. It also gave an inhibition [9] of 40%, a Protection [10] of 70% and an inhibition [10] of 13%. The Protection [11] was 55% and the inhibition [11] was 23%.
In the case of C[n+]1cc2c3c(ccc2c2ccc4cc5c(cc4c21)OCO5)OCO3 [SANGUINARIUM], the “Log K” value [12] is reported as 3.33, the “Log K” value [13] is reported as 4.64 and the “Log K” value [14] is reported as 4.79. For the same molecule, the “Log K” value [15] was 3.77, the “Log K” value [16] was 4.01 and the Concentration [7] was 50 µM. It also gave an ID50 [8] of 3.4 µM, a Protection [9] of 5% and an inhibition [9] of 74%. The Protection [10] was 81%, the inhibition [10] was 15% and the Protection [11] was 75%. For the same molecule, the inhibition [11] was 20% and the “Log K” value [17] was 2.97.
